Test results from ChEMBL document CHEMBL4406921, “Discovery of Axelopran (TD-1211): A Peripherally Restricted μ-Opioid Receptor Antagonist” (ACS Med Chem Lett, 2019).

What was measured:
[1] = Half life in human liver microsomes at 3 uM; type: ADME, Microsome
Mu-type opioid receptor [2] = molecular target: T1, Mu-type opioid receptor (Homo sapiens, UniProt P35372); experiment: Antagonist activity at human recombinant mu opioid receptor expressed in CHO-K1 cell membranes assessed as intrinsic activity at 10 pM to 20 uM incubated for 30 mins in presence of Eu-GTP by DELFIA GTP binding assay relative to DAMGO
T1 sequence (P35372 whole entry): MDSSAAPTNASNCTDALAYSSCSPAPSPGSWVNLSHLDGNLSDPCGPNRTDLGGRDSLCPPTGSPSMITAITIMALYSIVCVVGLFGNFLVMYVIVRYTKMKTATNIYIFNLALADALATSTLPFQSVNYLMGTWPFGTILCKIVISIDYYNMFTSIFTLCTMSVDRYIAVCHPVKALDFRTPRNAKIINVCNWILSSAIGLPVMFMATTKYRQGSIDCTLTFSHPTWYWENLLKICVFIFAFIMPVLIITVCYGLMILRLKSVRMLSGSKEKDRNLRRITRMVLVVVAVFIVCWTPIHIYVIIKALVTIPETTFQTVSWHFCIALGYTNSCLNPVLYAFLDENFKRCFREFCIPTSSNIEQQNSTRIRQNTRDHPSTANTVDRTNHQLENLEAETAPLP

Mu-type opioid receptor [3] = molecular target: T1, Mu-type opioid receptor; experiment: Displacement of [3H]-DPN from recombinant human mu opioid receptor expressed in CHO-K1 cell membranes by radioligand binding assay
Outline: (§1)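 Membranes from CHO-K1 cells stably transfected with human recombinant μ or δ receptor, or guinea pig κ receptor; competition with [3H]-DPN radioligand; affinity reported as pKi.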

[4] = Half life in dog liver microsomes at 3 uM; type: ADME, Canis lupus familiaris, Microsome
[5] = molecular target: Kappa-type opioid receptor (Cavia porcellus, UniProt P41144); experiment: Displacement of [3H]-DPN from guinea pig kappa opioid receptor expressed in CHO-K1 cell membranes by radioligand binding assay; outline: as §1
Sequence of Kappa-type opioid receptor (P41144 whole entry): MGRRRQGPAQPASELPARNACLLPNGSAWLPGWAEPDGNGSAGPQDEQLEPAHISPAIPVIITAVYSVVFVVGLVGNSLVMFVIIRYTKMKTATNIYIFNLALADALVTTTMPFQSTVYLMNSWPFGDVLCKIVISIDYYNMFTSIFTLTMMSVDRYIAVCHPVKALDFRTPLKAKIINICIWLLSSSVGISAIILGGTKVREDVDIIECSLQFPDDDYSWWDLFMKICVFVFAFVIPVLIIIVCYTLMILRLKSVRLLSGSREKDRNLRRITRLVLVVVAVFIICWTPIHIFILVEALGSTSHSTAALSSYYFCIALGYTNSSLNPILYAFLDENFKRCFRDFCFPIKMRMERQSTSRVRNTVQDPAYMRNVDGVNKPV

[6] = Half life in rat liver microsomes at 3 uM; type: ADME, Microsome
[7] = molecular target: Delta-type opioid receptor (Homo sapiens, UniProt P41143); experiment: Displacement of [3H]-DPN from recombinant human delta opioid receptor expressed in CHO-K1 cell membranes by radioligand binding assay; outline: as §1
Sequence of Delta-type opioid receptor (P41143 whole entry): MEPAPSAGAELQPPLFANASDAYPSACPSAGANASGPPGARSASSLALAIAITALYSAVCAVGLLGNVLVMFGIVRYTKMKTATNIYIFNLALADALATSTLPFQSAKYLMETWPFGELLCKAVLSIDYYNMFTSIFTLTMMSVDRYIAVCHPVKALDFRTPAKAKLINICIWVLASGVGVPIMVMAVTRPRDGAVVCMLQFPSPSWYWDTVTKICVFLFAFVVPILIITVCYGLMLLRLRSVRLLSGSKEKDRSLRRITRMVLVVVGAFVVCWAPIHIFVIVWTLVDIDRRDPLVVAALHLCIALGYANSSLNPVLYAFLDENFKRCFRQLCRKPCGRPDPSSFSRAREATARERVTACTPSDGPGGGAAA

[8] = Permeability coefficient, Kp in human Caco2 cells; type: ADME, cell-based; conditions: Caco-2, read-out: Kp
Mus musculus [9] = experiment: Inhibition of morphine-induced delays in gastric emptying in po dosed ICR mouse administered via gavage pretreated with compound and 30 mins later injected with morphine followed 5 mins later by ingestion of test meal and measured after 60 mins; type: functional; conditions: for ED50: read-out: ID50 (the source's name)
Outline: (§2)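 Mice dosed orally; reversal of morphine-induced delay in intestinal transit, delay in gastric emptying, or hot plate antinociception measured; dose-dependent responses fitted to give ID50 in mg/kg.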

Mus musculus [10] = organism: Mus musculus; experiment: Peripheral selectivity index, ratio of ID50 for inhibition of morphine-induced delays in gastric emptying in ICR mouse to ID50 for inhibition of morphine-induced delays in intestinal transit in ICR mouse; type: functional
Mus musculus [11] = experiment: Inhibition of morphine-induced delays in intestinal transit in po dosed ICR mouse administered via gavage pretreated with compound and 30 mins later injected with morphine followed 5 mins later by ingestion of test meal and measured after 60 mins; type: functional; conditions: for ED50: read-out: ID50 (the source's name); outline: as §2
[12] = Cmax in Sprague-Dawley rat at 5 mg/kg, po administered via gavage; type: ADME, organism-based; parameters: dose 5 mg/kg, route oral; conditions: in vivo
Mus musculus [13] = experiment: Inhibition of morphine-induced antinociceptive activity in po dosed ICR mouse administered via gavage pretreated with compound and 30 mins later injected with morphine and measured after 30 mins by hot plate test; type: functional; conditions: for ED50: read-out: ID50 (the source's name); outline: as §2
Mus musculus [14] = organism: Mus musculus; experiment: Peripheral selectivity index, ratio of ID50 for inhibition of morphine-induced antinociceptive activity in ICR mouse to ID50 for inhibition of morphine-induced delays in intestinal transit in ICR mouse; type: functional
Outline: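 Mice were dosed orally with antagonist at several doses and challenged with morphine. ID50 values were taken from dose-dependent reversal of morphine-induced hot plate antinociception (CNS) and of morphine-induced delay in intestinal transit (peripheral). The index is the hot plate ID50 divided by the intestinal transit ID50.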

[15] = Half life in Sprague-Dawley rat at 5 mg/kg, po administered via gavage; type: ADME, organism-based; conditions: in vivo
[16] = AUC(0 to t) in Sprague-Dawley rat at 5 mg/kg, po administered via gavage; type: ADME, organism-based; conditions: in vivo
[17] = Oral bioavailability in Sprague-Dawley rat at 5 mg/kg administered via gavage; type: ADME, organism-based; conditions: in vivo
[18] = Half life in rat liver microsomes at 15 uM; type: ADME, Microsome

Row | SMILES | half-life at 3 µM [1] [h] | Intrinsic activity (Mu-type opioid receptor [2]) [%] | Ki (Mu-type opioid receptor [3]) [nM] | half-life at 3 µM [4] [h] | Ki [5] [nM] | half-life at 3 µM [6] [h] | Ki [7] [nM] | Papp [8] [×10⁻⁶ cm/s] | ED50 (Mus musculus [9]) [mg/kg] | ED50 (Mus musculus [11]) [mg/kg] | ED50 (Mus musculus [13]) [mg/kg] | other results
1 | CCCCCCN(CCN1[C@@H]2CC[C@H]1C[C@@H](c1cccc(C(N)=O)c1)C2)C(=O)CO | 1.5 | -9 | 0.794 | 0.183 | 3.16 | 1.18 | 63.1 | 45 |  |  |  | 
2 | NC(=O)c1cccc([C@H]2C[C@H]3CC[C@@H](C2)N3CCN(CC2CCCC2)C(=O)CO)c1 | 1.5 | 4 | 0.251 | 0.233 | 0.316 | 1.5 | 15.8 | 12 |  |  |  | 
3 | CC(C)NC(=O)N(CCN1[C@@H]2CC[C@H]1C[C@@H](c1cccc(C(N)=O)c1)C2)CC1CCCCC1 |  | 21 | 0.2 | 0.233 | 0.158 | 0.333 | 1.26 | 36 |  |  |  | 
4 | C[C@H]1CN(C[C@H](Cc2ccccc2)C(=O)O)CC[C@@]1(C)c1cccc(O)c1 | > 1.5 | -8 | 0.316 | > 1.5 | 25.1 | > 1.5 | 15.8 | 5 | 0.027 | 0.064 | 1.1 | Selectivity Index (Mus musculus [10]): 41; Cmax [12]: 710 ng/mL; Selectivity Index (Mus musculus [14]): 17; half-life [15]: 3.7 h; AUC(0-t) [16]: 1200 ng·h/mL; bioavailability [17]: 53%
5 | NC(=O)c1cccc([C@H]2C[C@H]3CC[C@@H](C2)N3CCN(CCc2ccccc2)C(=O)CO)c1 | 1.5 |  |  | 1.02 |  | 0.567 | 20 | 16 |  |  |  | 
6 | CS(=O)(=O)CC(=O)N(CCN1[C@@H]2CC[C@H]1C[C@@H](c1cccc(C(N)=O)c1)C2)CC1CCCCC1 | 1.5 | 0 | 0.1 | 0.467 | 0.1 | 0.833 | 1.26 | 18 | 0.33 | 0.49 | 24 | inhibition (Mus musculus [9]): Dose-dependent effect; Selectivity Index (Mus musculus [10]): 73; inhibition (Mus musculus [11]): Dose-dependent effect; Cmax [12]: 880 ng/mL; inhibition (Mus musculus [13]): Dose-dependent effect; Selectivity Index (Mus musculus [14]): 49; half-life [15]: 1 h; AUC(0-t) [16]: 1300 ng·h/mL; bioavailability [17]: 60%
7 | CCC(CC)CN(CCCN1[C@@H]2CC[C@H]1C[C@@H](c1cccc(C(N)=O)c1)C2)C(=O)CO | 1.5 | 3 |  | 1.5 | 0.2 | 1.48 | 3.16 | 20 |  |  |  | 
8 | NC(=O)c1cccc([C@H]2C[C@H]3CC[C@@H](C2)N3CCNCC2CCCCC2)c1 |  | 12 | 0.251 |  | 0.158 |  | 6.31 |  |  |  |  | half-life at 15 µM [18]: 0.7 h
9 | O=C1CC[C@@]2(O)[C@H]3Cc4ccc(O)c5c4[C@@]2(CCN3CC2CC2)[C@H]1O5 [NALTREXONE] |  |  |  |  |  |  |  | 84 | 0.5 | 0.6 | 0.82 | 
10 | NC(=O)c1cccc([C@H]2C[C@H]3CC[C@@H](C2)N3CCN(CC2CCC(F)(F)CC2)C(=O)CO)c1 | 1.5 | -5 | 0.126 | 1.5 | 0.251 | 1.5 | 12.6 | 14 | 0.03 | 0.23 | 4.4 | inhibition (Mus musculus [9]): Dose-dependent effect; Selectivity Index (Mus musculus [10]): 147; inhibition (Mus musculus [11]): Dose-dependent effect; Cmax [12]: 390 ng/mL; inhibition (Mus musculus [13]): Dose-dependent effect; Selectivity Index (Mus musculus [14]): 19; half-life [15]: 2 h; AUC(0-t) [16]: 1200 ng·h/mL; bioavailability [17]: 30%
11 | NC(=O)c1cccc([C@H]2C[C@H]3CC[C@@H](C2)N3CCN(CC2CCC2)C(=O)CO)c1 | 1.5 | 13 | 1.58 | 1.5 | 0.631 | 1.5 | 31.6 | 14 |  |  |  | 
12 | NC(=O)c1cccc([C@H]2C[C@H]3CC[C@@H](C2)N3CCN(CC2CCCCC2)C(=O)Cc2nnn[nH]2)c1 | 1.5 | 0 | 0.398 | 1.5 | 1.58 | 1.5 | 3.16 | < 1 |  |  |  | 
13 | CCC(CC)CN(CCN1[C@@H]2CC[C@H]1C[C@@H](c1cccc(C(N)=O)c1)C2)C(=O)CO | 1.5 | 9 | 0.158 | 1.25 | 0.126 | 1.5 | 12.6 | 32 |  |  |  | 
14 | NC(=O)c1cccc([C@H]2C[C@H]3CC[C@@H](C2)N3CCN(CC2CCCCC2)C(=O)CO)c1 | 1.32 | -3 | 0.1 | 0.3 | 0.126 | 1.28 | 3.98 | 40 | 0.046 | 0.1 | 4.2 | inhibition (Mus musculus [9]): Dose-dependent effect; Selectivity Index (Mus musculus [10]): 91; inhibition (Mus musculus [11]): Dose-dependent effect; Cmax [12]: 290 ng/mL; inhibition (Mus musculus [13]): Dose-dependent effect; Selectivity Index (Mus musculus [14]): 42; half-life [15]: 1.3 h; AUC(0-t) [16]: 430 ng·h/mL; bioavailability [17]: 61%
15 | NC(=O)c1cccc([C@H]2C[C@H]3CC[C@@H](C2)N3CCN(CC2CCOCC2)C(=O)CO)c1 | 1.5 | 0 | 12.6 | 1.5 | 6.31 | 1.5 | 200 | < 1 |  |  |  | 
16 | NC(=O)c1cccc([C@H]2C[C@H]3CC[C@@H](C2)N3CCN(Cc2ccccc2)C(=O)CO)c1 | 1.5 | -3 |  | 1.5 | 0.2 | 1.42 | 5.01 | 21 |  |  |  | 
